This note sets out measurements from ChEMBL document CHEMBL1125639, “Synthesis and resolution of (+-)-7-chloro-8-hydroxy-1-(3'-iodophenyl)-3-methyl-2,3,4,5-tetrahydro- 1H-3- benzazepine (TISCH): a high affinity and selective iodinated ligand for CNS D1 dopamine receptor” (J Med Chem, 1991).

“And” between values parts separate entries of the source, which are not always exact repeats. Equal values may be shown once.

The subject of data set [1] is Rattus norvegicus. Kind of data set: Biodistribution ratio measured as the ratio of compound present in brain to that of blood at 15 min after intravenous injection. The format is ADME, organism-based. As to conditions: 0.25 h. Put shortly:
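Male Sprague-Dawley rats (225-300 g) given 0.2 mL saline containing [125I]-labeled ligand (2-5 μCi, ~2200 Ci/mmol) via femoral vein under ether anesthesia; sacrificed at set times by cardiac excision. Brain and blood weighed and gamma-counted against diluted injectate; ratio taken from % dose/gram values, 3 rats per time point.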

Data set [2] relates to Rattus norvegicus. Kind of data set: Biodistribution of compound in rats brain after an intravenous injection was measured at 2 min. The format is ADME, organism-based. Particulars: in vivo. Put shortly:
(§1)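 Rats (male Sprague-Dawley, 225-300 g) given the 125I ligand (2-5 μCi, ~2200 Ci/mmol) in 0.2 mL saline via the femoral vein under ether anesthesia, then killed at set times. Whole brain removed, weighed and gamma-counted. % dose/organ is taken against diluted injectate aliquots. Mean of 3 rats ± std dev.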

The subject of data set [3] is Rattus norvegicus. As to the kind of experiment: Biodistribution of compound in rats heart after an intravenous injection was measured at 1 hr. The format is ADME, organism-based. As to conditions: in vivo. The gist of the method: (§2)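 Male Sprague-Dawley rats (225-300 g), free access to food and water. Under ether anesthesia, given 0.2 mL saline containing 125I-labelled ligand (2-5 μCi, ~2200 Ci/mmol) into the femoral vein. Killed by cardiac excision at set times. Organs removed, weighed and gamma-counted. % dose/organ is taken against diluted injectate aliquots, with blood and muscle assumed to be 7% and 40% of body weight. Mean of 3 rats ± std dev.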

Data set [4] deals with Rattus norvegicus. Kind of data set: Biodistribution of compound in rats kidney after an intravenous injection was measured at 15 min. The format is ADME, organism-based. Particulars: in vivo, 0.25 h. Put shortly:
as §2

Data set [5] deals with Rattus norvegicus. Kind of data set: Biodistribution of compound in rats liver after an intravenous injection was measured at 15 min. Format: ADME, organism-based. As to conditions: in vivo, 0.25 h. The gist of the method: as §2
Data set [6] deals with Rattus norvegicus. Kind of data set: Biodistribution of compound in rats liver after an intravenous injection was measured at 1 hr. Format: ADME, organism-based. Particulars: in vivo. The gist of the method: as §2
Data set [7] deals with Rattus norvegicus. Kind of data set: Biodistribution of compound in rats liver after an intravenous injection was measured at 2 min. As to conditions: in vivo. The format is ADME, organism-based. The gist of the method: as §2
In data set [8] the test system is Rattus norvegicus. As to the kind of experiment: Biodistribution of compound in rats lung after an intravenous injection was measured at 2 min. Format: ADME, organism-based. Particulars: in vivo. Put shortly: as §2
In data set [9] the test system is Rattus norvegicus. Kind of data set: Biodistribution of compound in rats thyroid after an intravenous injection was measured at 1 hr. Particulars: in vivo. Format: ADME, organism-based, Thyroid gland. Put shortly:
as §2

The subject of data set [10] is Rattus norvegicus. As to the kind of experiment: Regional brain distribution of compound in rats cerebellum after an intravenous injection was measured at 1 hr. The format is ADME, organism-based. Particulars: in vivo. Put shortly: (§3)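 After femoral-vein injection of [125I]-labeled ligand (2-5 μCi, ~2200 Ci/mmol, 0.2 mL saline, ether anesthesia) into male Sprague-Dawley rats (225-300 g), brains were dissected into cortex, striatum and cerebellum, weighed and gamma-counted. % dose/gram calculated against diluted initial dose; regional ratio = % dose/gram of region divided by that of cerebellum.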

Data set [11] deals with Rattus norvegicus. Kind of data set: Regional brain distribution of compound in rats cerebellum after an intravenous injection was measured at 2 min. Format: ADME, organism-based. As to conditions: in vivo. The gist of the method: as §3
Data set [12] concerns Rattus norvegicus. Kind of data set: Regional brain distribution of compound in rats striatum after an intravenous injection was measured at 1 hr. The format is ADME, organism-based. Particulars: in vivo. The gist of the method: as §3
For data set [13], the system named is Rattus norvegicus. As to the kind of experiment: Regional brain distribution of compound in rats cerebellum after an intravenous injection was measured at 15 min. Format: ADME, organism-based. Particulars: in vivo, 0.25 h. Put shortly:
as §3

The test system of data set [14] is Rattus norvegicus. Kind of data set: Regional brain distribution of compound in rats striatum after an intravenous injection was measured at 2 min. Format: ADME, organism-based. Particulars: in vivo. Put shortly:
as §3

The subject of data set [15] is Rattus norvegicus. Kind of data set: Biodistribution of compound in rats blood after an intravenous injection was measured at 15 min. Format: ADME, organism-based. As to conditions: in vivo, 0.25 h. Put shortly:
as §2

In data set [16] the test system is Rattus norvegicus. As to the kind of experiment: Biodistribution of compound in rats blood after an intravenous injection was measured at 1 hr. Format: ADME, organism-based. Particulars: in vivo. The gist of the method: as §2
Data set [17] concerns Rattus norvegicus. Kind of data set: Biodistribution of compound in rats blood after an intravenous injection was measured at 2 min. The format is ADME, organism-based. As to conditions: in vivo. The gist of the method:
as §2

Data set [18] deals with Rattus norvegicus. As to the kind of experiment: Biodistribution of compound in rats brain after an intravenous injection was measured at 1 hr. Format: ADME, organism-based. Particulars: in vivo. Put shortly:
as §1

Data set [19] relates to Rattus norvegicus. As to the kind of experiment: Biodistribution of compound in rats skin after an intravenous injection was measured at 1 hr. Format: ADME, organism-based, Zone of skin. Particulars: in vivo. Put shortly:
as §2

Data set [20] relates to Rattus norvegicus. Kind of data set: Biodistribution of compound in rats skin after an intravenous injection was measured at 2 min. Format: ADME, organism-based, Zone of skin. Particulars: in vivo. Put shortly: as §2
The subject of data set [21] is Rattus norvegicus. As to the kind of experiment: Biodistribution of compound in rats spleen after an intravenous injection was measured at 1 hr. Format: ADME, organism-based. Particulars: in vivo. Put shortly: as §2

Take `CN1CCc2cc(Cl)c(O)cc2[C@H](c2cccc(I)c2)C1`: the Biodistribution in data set [1] amounted to 5.77%; in data set [2], 1.59; in data set [3], 0.144; in [4], 4.36; in data set [5], 20.35; in data set [6] it was 16.51. The Biodistribution turned out to be 16.13 in [7]; 9.02 in data set [8]; 0.035 in [9]; 0.109 in [10]; 0.73 in data set [11]; 0.21 in [12]. For the same compound, the Biodistribution was 0.44 in [13]; 0.398 and 0.555 in [14]; 1.588 and 0.975 in data set [15]; 0.975 in [16]; 2.94 in data set [17]; 0.313 in data set [18]. Besides, the Biodistribution in data set [19] is 7.8; in [20], 8.23; in data set [21], 0.025.
